In ChEMBL document CHEMBL1127420, “Syntheses of racemic and nearly optically pure ether lipids and evaluation of in vitro antineoplastic activities” (J Med Chem, 1994):

Legend:
[1] = test system: HuT78; assay: Cytotoxicity was assessed by measurement of cytosolic lactic dehydrogenase (LDH) leakage after 24 hr incubation with human cutaneous T-lymphoma (Hut 78) cell line; assay type: functional; details: for IC50: Homo sapiens, HuT78, 24 h, read-out: ID50 (the source's name)
Outline: (§1)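 Log-phase cells were washed and resuspended in phenol red-free RPMI 1640, then mixed 1:1 with lipid in serum medium. Final conditions were 5 × 10^5 cells/mL, 0–50 µg/mL ether lipid and 0.5% ethanol, in triplicate at 37 °C in 5% CO2 for 24 h. Supernatant LDH was measured with lactate/INT/PMS/NAD in Tris pH 8.2, read at 490 nm after 3 min. % cytotoxicity = (E−S)/(M−S), with M from freeze-thaw. ID50 came from nonlinear regression, mean ± SD.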

[2] = Cytotoxicity was assessed by measurement of cytosolic lactic dehydrogenase (LDH) leakage after 24 hr incubation with freshly isolated human peripheral lymphocytes; details: read-out: ID50
Outline: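 Peripheral lymphocytes were pooled from two unmedicated human donors and isolated by the Boyum method, giving >85% lymphocytes; viability was checked by trypan blue. Cytotoxicity was measured as 24 h LDH leakage into the medium and expressed as % of maximal freeze-thaw release after subtracting spontaneous release. ID50 came from a nonlinear regression fit of cytotoxicity versus dose.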

[3] = test system: B-lymphoblastic leukemic cell line; assay: Cytotoxicity was assessed by measurement of cytosolic lactic dehydrogenase (LDH) leakage after 24 hr incubation with human B-lymphoblastic leukemic ([…]) cell line; assay type: functional; details: for IC50: Homo sapiens, B-lymphoblastic leukemic cell line, 24 h, read-out: ID50 (the source's name); outline: as §1
[4] = test system: CCRF-CEM; assay: Cytotoxicity was assessed by measurement of cytosolic lactic dehydrogenase (LDH) leakage after 24 hr incubation with human T-lymphoblastic leukemic (CEM) cell line; assay type: functional; details: for IC50: Homo sapiens, CCRF-CEM, 24 h, read-out: ID50 (the source's name); outline: as §1

Compound: CCCCCCCCCCCCCCCCCCOCC(COP(=O)(O)O[C@H](C)C[N+](C)(C)C)OC.[OH-] (stereo partly drawn)
- IC50 [1]: 9.1 µg/mL
- CC50 at 24 h [2]: > 100 µg/mL
- IC50 [3]: 10.1 µg/mL
- IC50 [4]: 2.7 µg/mL

Compound: CCCCCCCCCCCCCCCCCCOCC(COP(=O)(O)OCC[N+]1(C)CCOCC1)OC.[OH-] (stereo not drawn)
- IC50 [1]: 3.4 µg/mL
- CC50 at 24 h [2]: 52.1 µg/mL
- IC50 [3]: 8.4 µg/mL
- IC50 [4]: 2.8 µg/mL

Compound: CCCCCCCCCCCCCCCCCCOCC(COP(=O)(O)OCCN(C)C)OC.O (stereo not drawn)
- IC50 [1]: 3.5 µg/mL
- CC50 at 24 h [2]: 24.6 µg/mL
- IC50 [3]: 9.6 µg/mL
- IC50 [4]: 4.6 µg/mL

Compound: CCCCCCCCCCCCCCCCCCOCC(COP(=O)(O)OCC[N+]1(C)CCCC1)OC.[OH-] (stereo not drawn)
- IC50 [1]: 9.3 µg/mL
- CC50 at 24 h [2]: 22.7 µg/mL
- IC50 [3]: 13.2 µg/mL
- IC50 [4]: 2.7 µg/mL

Compound: CCCCCCCCCCCCCCCCCCOCC(COP(=O)(O)OC[C@H](C)[N+](C)(C)C)OC.[OH-] (stereo partly drawn)
- IC50 [1]: 5.9 µg/mL
- CC50 at 24 h [2]: > 100 µg/mL
- IC50 [3]: 8.9 µg/mL
- IC50 [4]: 2.1 µg/mL

Compound: CCCCCCCCCCCCCCCCCCOCC(COP(=O)(O)OC[C@@H](C)[N+](C)(C)C)OC.[OH-] (stereo partly drawn)
- IC50 [1]: 6.9 µg/mL
- CC50 at 24 h [2]: > 100 µg/mL
- IC50 [3]: 9.9 µg/mL
- IC50 [4]: 2 µg/mL

Compound: CCCCCCCCCCCCCCCCCCOCC(COP(=O)(O)O[C@@H](C)C[N+](C)(C)C)OC.[OH-] (stereo partly drawn)
- IC50 [1]: 9.3 µg/mL
- CC50 at 24 h [2]: > 100 µg/mL
- IC50 [3]: 9.8 µg/mL
- IC50 [4]: 2.3 µg/mL

Compound: CCCCCCCCCCCCCCCCCCOCC(COP(=O)(O)OCC[N+](C)(C)C)OC.[OH-] (stereo in doubt; 1)
- ID50 [1]: 4.5 µg/mL
- ID50 [3]: 15.3 µg/mL
- ID50 [4]: 1.5 µg/mL

Compound: CCCCCCCCCCCCCCCCCCOCC(COP(=O)(O)OCC[N+](C)(C)C)OC.[OH-] (stereo in doubt; 2)
- IC50 [1]: 4.1 µg/mL
- CC50 at 24 h [2]: > 100 µg/mL
- IC50 [3]: 16.3 µg/mL
- IC50 [4]: 1.9 µg/mL

Compound: CCCCCCCCCCCCCCCCCCOCC(COP(=O)(O)OCC[N+](C)(C)C)OC.[OH-] (stereo in doubt; 3)
- ID50 [1]: 6.6 µg/mL
- ID50 [3]: 20.4 µg/mL
- ID50 [4]: 2 µg/mL
